# Screens: PubChem, several laboratories
# Shown are actives, neighbours in structure and some others; about 2.5% of the full set was active somewhere.
# NPY-Y1 PAM-ag: human NPY-Y1 potentiation or agonism, primary screen | P25929 | NPY-Y1 expressing cells, potentiator/agonist activation | activation, % at 3.6 µM | actives 0.37% (n = 220,000); in the data active = activation above about 33%, passing the limit was not always enough;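 note: cells stimulated with NPY at EC10 then isoproterenol at EC100; 0% = low agonist plus stimulus and 100% = saturating agonist plus stimulus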
# Target sequence (P25929 whole entry, looked up): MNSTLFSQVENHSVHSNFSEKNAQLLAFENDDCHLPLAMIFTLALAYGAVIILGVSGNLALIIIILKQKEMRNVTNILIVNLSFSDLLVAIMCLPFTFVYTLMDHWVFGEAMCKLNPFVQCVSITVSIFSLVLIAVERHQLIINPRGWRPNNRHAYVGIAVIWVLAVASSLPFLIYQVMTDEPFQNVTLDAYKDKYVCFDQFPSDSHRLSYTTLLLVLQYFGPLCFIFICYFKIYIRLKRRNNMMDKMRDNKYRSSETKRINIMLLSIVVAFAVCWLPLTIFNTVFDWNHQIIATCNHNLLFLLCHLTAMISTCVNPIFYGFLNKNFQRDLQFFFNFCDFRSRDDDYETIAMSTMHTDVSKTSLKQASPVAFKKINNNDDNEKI
# Insulin prom up: MIN6 insulin promoter up-regulation. MIN6 insulin promoter-GFP reporter, high-content imaging; stronger effect = higher value. z-score at 5 µM. actives 0.3% (n = 190,000);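 active = z-score above 3 at 5 µM with at least 500 cells counted in the well; inconclusive = wells under 500 cells, flagged as cytotoxic or low count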
# NPY-Y2 PAM-ag: potentiators or agonists of human neuropeptide Y receptor Y2; P49146; cells expressing NPY-Y2, potentiator/agonist read-out; activation, % at 3.6 µM; actives 0.45% (n = 220,000); in the data active = activation above about 27%;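 note: cells stimulated with NPY near EC25 plus isoproterenol at EC100; 0% = vehicle plus submaximal agonist and 100% = vehicle plus saturating agonist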
# INS promoter inh: TRM-6 insulin promoter activity inhibition; TRM-6 cells, insulin promoter-eGFP reporter, imaging; reporter expression induced with tamoxifen; inhibition, % at 2 µM; actives 0.9% (n = 130,000); AID 1273;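 active = inhibition above the mean plus 3 SD, with well images judged a real hit on visual review, cut at about 60% in these data, passing the limit was not always enough; inconclusive = inhibition over the cutoff but images rejected on review; inactive = inhibition not above the cutoff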
# NPY-Y1 antag: NPY-Y1 (human) receptor antagonism | HEK293-CNG Y1 cells, membrane potential fluorescence; NPY at EC95, then isoproterenol | AID 1040 | actives 1% (n = 200,000) | P25929 | inhibition, % at 3.6 µM;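 active = inhibition above the campaign mean inhibition of all tested compounds plus 3 SD, cut at about 20% in these data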;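 note: 0% = DMSO wells given NPY plus isoproterenol and 100% = isoproterenol alone without NPY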
#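 Material: HEK293 Y1/CNG channel cell line | Also added: NPY (25 nM), isoproterenol (1 µM), Ro 20-1724 (25 µM) | Compound: One concentration, 3.6 µM, in 0.4% DMSO | Schedule: 3 h dye uptake, 1 h room-temperature compound, 45 min post-isoproterenol | Signal: Membrane-potential fluorescent dye readout | Read-out: % inhibition of NPY effect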
# NPY Y2 blocker: antagonists of human neuropeptide Y receptor Y2; P49146; NPY-Y2 expressing cells, antagonist mode; inhibition, % at 2.7 µM; actives 0.99% (n = 140,000);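 note: 0% = vehicle with agonist challenge and 100% = reference antagonist with challenge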
# NPY-Y1 ant conf: confirmation of human neuropeptide Y receptor Y1 antagonists | HEK293-CNG NPY-Y1, membrane potential fluorescence, cAMP; NPY challenge against isoproterenol-raised cAMP | AID 1254 | actives 21% (n = 1,200) | inhibition, % at 3.6 µM | shares compounds with NPY-Y1 antag; in the data active = inhibition above about 20%;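 note: 0% = vehicle with agonist plus stimulus and 100% = stimulus alone without agonist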
# NPY-Y2 antag ct: counter-screen for NPY-Y1 antagonists: human NPY-Y2 antagonism; shares compounds with NPY-Y1 antag; HEK293 NPY-Y2 CNG membrane potential fluorescence; cells given NPY, then isoproterenol; inhibition, % at 3.6 µM; actives 28% (n = 1,200);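 note: 0% = DMSO with agonist challenge and 100% = reference antagonist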
# * hit, by the source's call; ? = inconclusive; . = not tested or not shown. Cut-off read from the data, not from the text of the source, unless noted: active = inhibition above about 17%; inactive = the rest.
SMILES,NPY-Y1 PAM-ag,Insulin prom up,NPY-Y2 PAM-ag,INS promoter inh,NPY-Y1 antag,NPY Y2 blocker,NPY-Y1 ant conf,NPY-Y2 antag ct
CC1CCC(C(C)C)C(OC(=O)Cn2c(-c3ccc(Br)cc3)[n+](C)c3ccccc32)C1 (configuration not stated),-11,-1.9,-13,0,44*,.,37*,41*
CCOc1ccc(S(=O)(=O)N2c3ccccc3CC2C)cc1 (configuration not stated),-27,?,-10,-257,38*,15,8,17*
Cc1cccc(C(C)C)c1NC(=O)COC(=O)COc1ccc2c(C)cc(=O)oc2c1,-12,0.28,-6,.,8,1,.,.
CC(C)CC(C(=O)NC1CCCC1)N(Cc1cccs1)C(=O)c1snc(C(N)=O)c1N (configuration not stated),-35,0.19,-16,-32,21*,6,9,7
CS(=O)(=O)N1CCC(C(=O)Nc2cccc([N+](=O)[O-])c2)CC1,-10,0.7,6,18,1,.,.,.
CCn1c2ccccc2c2cc(CN3CCN(S(=O)(=O)Cc4ccccc4)CC3)ccc21,-29,-0.17,-5,-24,17,7,.,.
O=C(c1cnn2c(C(F)(F)F)cc(-c3ccco3)nc12)N1CCCCCC1,-19,1.4,-28,14,1,5,.,.
N=c1n(CCN2CCCC2)c2ccccc2n1CC(O)c1ccc(Cl)c(Cl)c1 (configuration not stated),-33,-1.8,-28,.,43*,.,16,29*
CCN(CC)S(=O)(=O)c1ccc(C(=O)NC(C)(C)C)cc1,0,0.22,-8,.,1,.,.,.
Cc1ccc(C(=O)N/C(=C/c2cn(-c3ccccc3)nc2-c2ccccc2)C(=O)O)cc1,-11,.,-9,.,6,.,.,.
CCC(Sc1ncnc2sc(C)c(C)c12)C(=O)OC (configuration not stated),4,0.09,-19,-7,26*,6,9,10
CCOc1ccc(-n2c(-c3ccccc3)c[n+]3c2CCCCC3)cc1,-36,?,12,.,24*,15,14,17*
CCC(C)(C)n1nnnc1C(c1ccc(C)cc1)N1CCN(Cc2cccnc2)CC1 (configuration not stated),6,0.05,-5,.,9,0,.,.
Cc1ccccc1C(=O)NC1CCN(C(=O)N(c2ccccc2)c2ccccc2)CC1,-6,-0.18,-10,-14,0,-2,.,.
COc1ccc(-c2cc(C(=O)NCC3CCCO3)c3ccccc3n2)cc1 (configuration not stated),-17,0.21,-13,.,2,.,.,.
CCOC(=O)c1sc(NC(=S)NC(=O)c2ccco2)nc1C,10,-0.45,11,.,2,2,.,.
CCCCOn1c(C)c(C(=O)OCC)c2c3no[n+]([O-])c3ccc21,-16,.,-7,.,5,5,.,.
COc1ccc(-c2nnc(SCc3ccccc3F)o2)cc1,-20,.,-4,87*,22*,6,9,11
CC1CCCCN1C(=O)COC(=O)c1n[nH]c2ccccc12 (configuration not stated),-4,-0.22,-6,12,8,4,.,.
O=C(NCc1ccco1)c1nc(-c2ccc(F)cc2)no1,-30,0.85,-21,20,24*,.,11,9
COc1ccc(CCNS(=O)(=O)c2ccc(OC)cc2)cc1,-8,-0.02,-29,3,23*,8,10,7
CC1(C)CC2(CCO1)OC(=O)CC2C(=O)Nc1ccccc1Cl (configuration not stated),-9,-1.1,-3,.,0,.,.,.
O=c1cc(CN2CCN(c3ccccc3)CC2)c2c(ccc3ccccc32)o1,-131,-0.32,-5,30,44*,5,36*,57*
